Results: ChEMBL document CHEMBL4371072, “Structure-Activity Relationship Studies and Plasmodium Life Cycle Profiling Identifies Pan-Active N-Aryl-3-trifluoromethyl Pyrido[1,2- a]benzimidazoles Which Are Efficacious in an in Vivo Mouse Model of Malaria” (J Med Chem, 2019)

Tests used:
Plasmodium falciparum [1] = experiment: (§1) Antiplasmodial activity against chloroquine-sensitive asexual blood stage of Plasmodium falciparum NF54 infected in human RBC assessed as reduction in [3H]hypoxanthine incorporation preincubated for 48 hrs followed by [3H]hypoxanthine addition measured after 24 hrs by liquid scintillation counting method; assay type: functional, organism-based
Method in brief: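 Asexual blood-stage P. falciparum NF54 assay, run as a modified [3H]-hypoxanthine incorporation assay. Values are the mean of n ≥ 2 assays; determinations differing more than 3-fold were excluded. Chloroquine and artesunate served as controls.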

Plasmodium falciparum [2] = experiment: as §1, with “chloroquine-resistant” for “chloroquine-sensitive”, “K1” for “NF54”; assay type: functional, organism-based
Method in brief: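 Asexual blood-stage P. falciparum K1 (multidrug resistant) screened by modified [3H]-hypoxanthine incorporation assay; IC50 as mean of n ≥ 2 assays, replicates differing above 3-fold excluded; chloroquine and artesunate controls.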

[3] = Resistance index, ratio of IC50 for chloroquine-resistant asexual blood stage of Plasmodium falciparum K1 infected in human RBC to IC50 for chloroquine-sensitive asexual blood stage of Plasmodium falciparum NF54 infected in human RBC; assay type: functional
Plasmodium berghei [4] = experiment: Antimalarial activity against liver stage form of luciferase transfected Plasmodium berghei sporozoites infected in human HuH7 cells preincubated with host cells for 1 hr followed by plasmodial infection and measured after 48 hrs by bioluminescence method; assay type: functional, organism-based; conditions: Huh-7
Plasmodium falciparum [5] = experiment: Antiplasmodial activity against chloroquine-sensitive final late stage of Plasmodium falciparum NF54-Mal8p1.16-GFP-Luc gametocytes after 24 hrs by BacTiter-Glo assay; assay type: functional, organism-based; conditions: NF54, 24 h
Method in brief: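 Late-stage PfNF54 gametocytes produced in vitro; gametocytocidal IC50 via luciferase reporter and ATP bioluminescence platforms; n=3 independent biological replicates in technical triplicates, ± S.E.M.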

[6] = Metabolic stability in Balb/c mouse liver microsomes assessed as parent compound remaining at 0.1 uM after 30 mins in presence of NADPH by LC-MS/MS analysis
[7] = Half life in Balb/c mouse liver microsomes at 0.1 uM in presence of NADPH by LC-MS/MS analysis
[8] = Metabolic stability in human liver microsomes assessed as parent compound remaining at 0.1 uM after 30 mins in presence of NADPH by LC-MS/MS analysis
[9] = Half life in human liver microsomes at 0.1 uM in presence of NADPH by LC-MS/MS analysis
CHO = experiment: Cytotoxicity against CHO cells after 48 hrs by MTT assay; assay type: cell-based; conditions: Cricetulus griseus
[10] = Selectivity index, ratio of IC50 for CHO cells to IC50 for chloroquine-sensitive asexual blood stage of Plasmodium falciparum NF54 infected in human RBC; assay type: toxicity; conditions: Chinese hamster, read-out: Ratio IC50
Method in brief: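 Selectivity index taken as the ratio of the CHO-cell IC50 to the P. falciparum NF54 IC50.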

hERG (KCNH2) [11] = target: T1, hERG (KCNH2) (Homo sapiens, UniProt Q12809); experiment: Inhibition of human ERG expressed in CHO cells assessed as reduction in peak channel current at 0.3 uM by IonWork patch-clamp electrophysiology method relative to control; assay type: cell-based; conditions: CHO cells expressing human ERG
T1 sequence (Q12809 whole entry): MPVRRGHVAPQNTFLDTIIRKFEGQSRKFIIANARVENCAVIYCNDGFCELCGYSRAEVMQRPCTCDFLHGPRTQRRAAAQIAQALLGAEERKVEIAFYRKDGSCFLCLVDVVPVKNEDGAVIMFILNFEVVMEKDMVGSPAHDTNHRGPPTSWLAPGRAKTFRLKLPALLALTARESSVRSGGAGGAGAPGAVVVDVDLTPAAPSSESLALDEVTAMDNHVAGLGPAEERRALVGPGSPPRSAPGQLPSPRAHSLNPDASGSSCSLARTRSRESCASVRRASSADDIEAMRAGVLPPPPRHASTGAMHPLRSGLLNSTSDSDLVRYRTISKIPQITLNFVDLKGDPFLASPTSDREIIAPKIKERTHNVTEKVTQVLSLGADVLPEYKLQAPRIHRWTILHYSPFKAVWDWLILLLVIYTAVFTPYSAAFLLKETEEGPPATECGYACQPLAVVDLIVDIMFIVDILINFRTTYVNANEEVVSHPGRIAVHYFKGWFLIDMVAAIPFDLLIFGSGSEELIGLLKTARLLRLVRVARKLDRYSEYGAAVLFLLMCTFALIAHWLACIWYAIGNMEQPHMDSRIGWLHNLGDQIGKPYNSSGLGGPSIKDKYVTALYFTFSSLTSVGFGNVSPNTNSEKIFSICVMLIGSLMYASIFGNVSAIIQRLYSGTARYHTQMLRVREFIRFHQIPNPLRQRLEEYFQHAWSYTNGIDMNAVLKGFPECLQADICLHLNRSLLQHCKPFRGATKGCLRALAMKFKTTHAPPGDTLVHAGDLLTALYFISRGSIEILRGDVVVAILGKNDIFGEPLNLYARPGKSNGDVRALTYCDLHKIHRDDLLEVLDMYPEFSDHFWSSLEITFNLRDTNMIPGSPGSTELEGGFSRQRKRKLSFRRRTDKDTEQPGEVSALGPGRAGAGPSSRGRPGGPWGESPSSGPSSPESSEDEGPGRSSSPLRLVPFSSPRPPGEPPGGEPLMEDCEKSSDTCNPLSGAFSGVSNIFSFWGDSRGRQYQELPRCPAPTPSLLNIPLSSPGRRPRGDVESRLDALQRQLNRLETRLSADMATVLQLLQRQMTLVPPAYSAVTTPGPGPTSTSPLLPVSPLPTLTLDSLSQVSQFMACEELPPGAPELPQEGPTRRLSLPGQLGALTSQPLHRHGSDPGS

hERG (KCNH2) [12] = target: T1, hERG (KCNH2); experiment: Inhibition of human ERG expressed in CHO cells assessed as reduction in peak channel current at 10 uM by IonWork patch-clamp electrophysiology method relative to control; assay type: cell-based; conditions: CHO cells expressing human ERG
Method in brief: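 hERG potassium channel profiled by IonWorks patch-clamp electrophysiology, with 10 μM as the highest concentration tested. Values are the mean of 3 results from experiments run as biological and technical triplicates.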

[13] = target: Voltage-gated inwardly rectifying potassium channel KCNH2 (Homo sapiens, UniProt Q12809); experiment: Inhibition of human ERG expressed in CHO cells assessed as reduction in peak channel current by IonWork patch-clamp electrophysiology method; assay type: cell-based
Sequence of Voltage-gated inwardly rectifying potassium channel KCNH2 (Q12809 whole entry): as above

Plasmodium falciparum [14] = experiment: Ratio of IC50 for early stage of Plasmodium falciparum NF54-PfS16-GFP-Luc gametocytes to IC50 for late stage of Plasmodium falciparum NF54-Mal8p1.16-GFP-Luc gametocytes; assay type: functional
Plasmodium falciparum [15] = experiment: Ratio of IC50 for late stage of Plasmodium falciparum NF54-Mal8p1.16-GFP-Luc gametocytes to IC50 for early stage of Plasmodium falciparum NF54-PfS16-GFP-Luc gametocytes; assay type: functional
Plasmodium berghei [16] = experiment: Antimalarial activity against GFP-fused Plasmodium berghei ANKA infected in NMRI mouse assessed as inhibition of parasitemia at 50 mg/kg, po administered consecutively at 4, 24, 48 and 72 hrs post infection by flow cytometry relative to control; assay type: functional
Method in brief: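 NMRI mice infected intravenously with P. berghei; oral treatment at 50 mg/kg given 4, 24, 48 and 72 h post-infection (4 x 50 mg/kg). Control mice received vehicle only. Parasitemia of treated animals compared with that of untreated controls. Mice counted as cured if no parasitemia was detected 30 days after treatment.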

Plasmodium berghei [17] = experiment: Antimalarial activity against GFP-fused Plasmodium berghei ANKA infected in NMRI mouse assessed as host mean survival time at 50 mg/kg, po administered consecutively at 4, 24, 48 and 72 hrs post infection; assay type: functional
Method in brief: (§2)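 NMRI mice infected intravenously with P. berghei; oral treatment at 4, 24, 48 and 72 h post-infection (4 x 50 mg/kg), vehicle to controls; reference drug 4 x 30 mg/kg orally on four consecutive days. Parasitemia compared with untreated controls; mean survival days recorded; cure if no parasitemia 30 days after treatment.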

[18] = Lipophilicity, log D of the compound; assay type: physicochemical; conditions: octanol/water
Method in brief: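 LogD computed with ChemDraw 16.0.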

[19] = Solubility of the compound; assay type: physicochemical
[20] = Half life in C57B1/6 mouse at 2 mg/kg, iv by LC-MS/MS analysis; assay type: ADME, organism-based; conditions: in vivo
Method in brief: (§3)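 Mouse IV PK: C57B1/6 mice (n=2) given 2 mg/kg intravenously as a solution in dimethylacetamide, polyethylene glycol and propylene glycol/ethanol (4:1) at ratio 1:3:6. Blood concentrations followed over time; values are means of 2 mice.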

[21] = Volume of distribution in C57B1/6 mouse at 2 mg/kg, iv by LC-MS/MS analysis; assay type: ADME, organism-based; conditions: in vivo; method in brief: as §3
[22] = Clearance in C57B1/6 mouse at 2 mg/kg, iv by LC-MS/MS analysis; assay type: ADME, organism-based; conditions: in vivo; method in brief: as §3
[23] = AUC (0 to infinity) in C57B1/6 mouse at 2 mg/kg, iv by LC-MS/MS analysis; assay type: ADME, organism-based; parameters: dose 2 mg/kg, route intravenous, time infinity; conditions: in vivo; method in brief: as §3
[24] = Cmax in C57B1/6 mouse at 20 mg/kg, po by LC-MS/MS analysis; assay type: ADME, organism-based; parameters: dose 20 mg/kg, route oral; conditions: in vivo
Method in brief: (§4)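 Mouse oral PK: C57B1/6 mice (n=3) dosed orally at 20 mg/kg. Blood concentrations followed over time; values are means of 3 mice.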

[25] = Tmax in C57B1/6 mouse at 20 mg/kg, po by LC-MS/MS analysis; assay type: ADME, organism-based; conditions: in vivo; method in brief: as §4
[26] = Half life in C57B1/6 mouse at 20 mg/kg, po by LC-MS/MS analysis; assay type: ADME, organism-based; conditions: in vivo; method in brief: as §4
[27] = AUC (0 to infinity) in C57B1/6 mouse at 20 mg/kg, po by LC-MS/MS analysis; assay type: ADME, organism-based; parameters: dose 20 mg/kg, time infinity, route oral; conditions: in vivo; method in brief: as §4
[28] = Oral bioavailability in C57B1/6 mouse at 20 mg/kg by LC-MS/MS analysis; assay type: ADME, organism-based; conditions: in vivo
Method in brief: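 Oral bioavailability from C57B1/6 mice dosed 20 mg/kg orally (n=3), referenced to a separate intravenous set at 2 mg/kg (n=2) formulated in dimethylacetamide/polyethylene glycol/propylene glycol–ethanol (4:1), ratio 1:3:6.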

[29] = Ratio of Cmax in C57B1/6 mouse at 20 mg/kg, po to IC50 for chloroquine-sensitive asexual blood stage of Plasmodium falciparum NF54 infected in human RBC; assay type: ADME, organism-based; conditions: in vivo
[30] = Time at which blood concentration stays above in vitro antiplasmodial Plasmodium falciparum NF54 IC50 in C57B1/6 mouse at 20 mg/kg, po; assay type: ADME, organism-based; conditions: in vivo
Hemozoin = experiment: Inhibition of beta hematin formation after 5 hrs by NP40 detergent-based assay
Plasmodium berghei [31] = experiment: Antimalarial activity against GFP-fused Plasmodium berghei ANKA infected in NMRI mouse assessed as host mean survival time at 30 mg/kg, po administered for 4 consecutive days; assay type: functional; method in brief: as §2

Row | SMILES | IC50 (Plasmodium falciparum [1]) | IC50 (Plasmodium falciparum [2]) | Ratio IC50 [3] | IC50 (Plasmodium berghei [4]) | IC50 (Plasmodium falciparum [5]) | remaining at 0.5 h, 0.1 µM ([6]; liver microsomes) | half-life at 0.1 µM ([7]; liver microsomes) | remaining at 0.5 h, 0.1 µM ([8]; liver microsomes) | half-life at 0.1 µM ([9]; liver microsomes) | IC50 (CHO) | selectivity ratio [10] | inhibition at 0.3 µM (hERG (KCNH2) [11]) | inhibition at 10 µM (hERG (KCNH2) [12]) | IC50 [13] | also measured
1 | N#Cc1c(C(F)(F)F)cc(NCc2ccco2)n2c1nc1cc(Cl)c(Cl)cc12 | 0.44 µM | 0.23 µM | 0.52 | 0.06 µM | 2 µM | 66% | 0.833 h | 100% | > 2.5 h | 4.84 µM | 10 | 6.82% | < 40% | > 10 µM | 
2 | N#Cc1c(C(F)(F)F)cc(NCc2ccc(OC(F)(F)F)cc2)n2c1nc1cc(Cl)c(Cl)cc12 | 0.44 µM |  |  | 0.19 µM | 0.21 µM | 82% | 1.75 h | > 99% | > 2.5 h | 5.02 µM | 11 |  |  |  | 
3 | Cc1ccc(CNc2cc(C(F)(F)F)c(C#N)c3nc4cc(Cl)c(Cl)cc4n23)cc1 | 0.4 µM |  |  |  | 0.6 µM |  |  |  |  | 6.06 µM | 15 |  |  |  | Ratio IC50 (Plasmodium falciparum [14]): 0.2; Ratio IC50 (Plasmodium falciparum [15]): 6; remaining at 0.5 h, 0.1 µM ([6]; microsomes): 69%; half-life at 0.1 µM ([7]; microsomes): 0.933 h; remaining at 0.5 h, 0.1 µM ([8]; microsomes): 91%; half-life at 0.1 µM ([9]; microsomes): > 2.5 h
4 | N#Cc1c(C(F)(F)F)cc(NCc2ccccc2F)n2c1nc1cc(Cl)c(Cl)cc12 | 0.17 µM | 0.14 µM | 0.82 | 0.05 µM | 0.37 µM | 84% | 1.98 h | 97% | > 2.5 h | 4.3 µM | 25 | 5.49% | < 40% | > 10 µM | inhibition in vivo at 50 mg/kg (Plasmodium berghei [16]): 99.9%; MST (Plasmodium berghei [17]): 14 days; logD [18]: 4.16; solubility [19]: < 5 µM
5 | N#Cc1c(C(F)(F)F)cc(Nc2ccc(OC(F)(F)F)cc2)n2c1nc1ccccc12 | 0.17 µM | 0.15 µM | 0.88 | 0.11 µM | 3.32 µM | > 99% | > 2.5 h | > 99% | > 2.5 h | 17.6 µM | 103 | 7.51% | < 40% | > 10 µM | inhibition in vivo at 50 mg/kg (Plasmodium berghei [16]): 98%; MST (Plasmodium berghei [17]): 12 days; logD [18]: 5.34; solubility [19]: < 5 µM; half-life [20]: 11.4 h; Vd [21]: 0.9 L/kg; clearance [22]: 0.97 mL/min/kg; AUC [23]: 79.6 µM·h; Cmax [24]: 1100 nM; Tmax [25]: 5 h; half-life [26]: 7.86 h; AUC [27]: 19.4 µM·h; bioavailability [28]: 2%; Ratio [29]: 6; Time [30]: > 20 h
6 | N#Cc1c(C(F)(F)F)cc(NCc2cccc(F)c2)n2c1nc1cc(Cl)c(Cl)cc12 | 0.19 µM | 0.15 µM | 0.79 | 0.07 µM | 0.27 µM |  |  |  |  | 7.03 µM | 37 | 6.53% | < 40% | > 10 µM | Ratio IC50 (Plasmodium falciparum [14]): 1.2; Ratio IC50 (Plasmodium falciparum [15]): 0.5; remaining at 0.5 h, 0.1 µM ([6]; microsomes): 84%; half-life at 0.1 µM ([7]; microsomes): 1.98 h; remaining at 0.5 h, 0.1 µM ([8]; microsomes): 100%; half-life at 0.1 µM ([9]; microsomes): > 2.5 h
7 | N#Cc1c(C(F)(F)F)cc(NCc2cccs2)n2c1nc1cc(Cl)c(Cl)cc12 | 0.31 µM | 0.14 µM | 0.45 | 0.14 µM | 1.67 µM |  |  |  |  | 8.48 µM | 27 | 6.13% | < 40% | > 10 µM | 
8 | CCN(CC)CCCC(C)Nc1ccnc2cc(Cl)ccc12 (stereo not drawn) [CHLOROQUINE] |  |  |  |  |  |  |  |  |  |  |  |  |  |  | IC50 (Hemozoin): 18 µM; MST (Plasmodium berghei [31]): 21 days
